Consider 27 compounds from ChEMBL document CHEMBL1131497, “Discovery of 1-(4-fluorophenyl)-(3R)-[3-(4-fluorophenyl)-(3S)-hydroxypropyl]-(4S)-(4 -hydroxyphenyl)-2-azetidinone (SCH 58235): a designed, potent, orally active inhibitor of cholesterol absorption” (J Med Chem, 1998).

Data set [1] is described as follows: The pharmacokinetics property percent negation of rise in liver cholesterol esters relative to control-fed 0.5% cholesterol for 7 days, At a dose of 0.3 mg/kg/day. The class given is ADME, organism-based. Conditions: in vivo, 168 h. Summed up:
(§1)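 Hamsters were fed a 0.5% cholesterol diet for 7 days with once-daily oral gavage dosing in 0.2 mL corn oil. Controls got the same diet and vehicle without drug. Livers were collected on day 7 and neutral lipids extracted. Cholesteryl ester content was measured by HPLC. Results are given as percent change in hepatic cholesteryl ester versus cholesterol-fed controls, or as ED50 in mg/kg/day.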

Data set [2] is described as follows: Percent negation of rise in total serum cholesterol relative to control-fed 0.5% cholesterol for 7 days, At a dose of 1 mg/kg/day. The class given is ADME, organism-based. The following applies: in vivo, 168 h. Summed up:
(§2)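 Serum total cholesterol was measured in hamsters given 0.5% dietary cholesterol for 7 days with daily oral gavage dosing (0.2 mL corn oil vehicle). Controls were cholesterol-fed animals receiving vehicle without drug. Results are expressed as percent negation of the diet-induced rise in serum total cholesterol relative to these controls.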

Data set [3] in a line: Percent negation of rise in total serum cholesterol relative to control-fed 0.5% cholesterol for 7 days, At a dose of 3 mg/kg/day. Conditions: in vivo, 168 h. Format: ADME, organism-based. The essentials: as §2
Data set [4] can be described thus: The pharmacokinetics property percent negation of rise in liver cholesterol esters relative to control-fed 0.5% cholesterol for 7 days, At a dose of 0.03 mg/kg/day. The class given is ADME, organism-based. The following applies: in vivo, 168 h. The essentials:
as §1

Data set [5] can be described thus: Percent negation of rise in total serum cholesterol relative to control-fed 0.5% cholesterol for 7 days, At a dose of 0.1 mg/kg/day. The class given is ADME, organism-based. The following applies: in vivo, 168 h. Summed up:
as §2

Data set [6] in a line: The pharmacokinetics property percent negation of rise in liver cholesterol esters relative to control-fed 0.5% cholesterol for 7 days, At a dose of 1 mg/kg/day. The class given is ADME, organism-based. Conditions: in vivo, 168 h. Summed up:
as §1

Data set [7] concerns Cricetinae gen. sp. The experiment in a line: Evaluated for its ability to reduce liver cholesterol esters(LCE) in cholesterol-fed hamsters. The class given is functional, Cricetulus griseus. The essentials:
as §1

Data set [8] is described as follows: Percent negation of rise in total serum cholesterol relative to control-fed 0.5% cholesterol for 7 days, At a dose of 0.3 mg/kg/day. The class given is ADME, organism-based. Conditions: in vivo, 168 h. Summed up:
as §2

The nature of data set [9]: Percent negation of rise in total serum cholesterol relative to control-fed 0.5% cholesterol for 7 days, at a dose of 0.03 mg/kg/day. Format: ADME, organism-based. The following applies: in vivo, 168 h. The essentials: as §2
The nature of data set [10]: The pharmacokinetics property percent negation of rise in liver cholesterol esters relative to control-fed 0.5% cholesterol for 7 days, At a dose of 0.1 mg/kg/day. Format: ADME, organism-based. The following applies: in vivo, 168 h. The essentials:
as §1

Data set [11] can be described thus: The pharmacokinetics property percent negation of rise in liver cholesterol esters relative to control-fed 0.5% cholesterol for 7 days, At a dose of 3 mg/kg/day. Format: ADME, organism-based. The following applies: in vivo, 168 h. The essentials: as §1
Data set [12] relates to Cricetinae gen. sp. In words: The compound was evaluated for its ability to reduce liver cholesterol esters(LCE) in cholesterol-fed hamsters; NE=no effect at 100 mg/kg. More on the design: dose 100 mg/kg. Conditions: Cricetulus griseus. The class given is functional, organism-based. The essentials: as §1
For data set [13], the system named is Cricetinae gen. sp. The experiment in a line: The compound was evaluated for percent reduction of liver cholesterol esters(LCE) in cholesterol-fed hamsters at 10 mg/Kg/day. Format: functional, Cricetulus griseus. Summed up: as §1
The test system of data set [14] is Cricetinae gen. sp. In words: The compound was evaluated for percent reduction of liver cholesterol esters(LCE) in cholesterol-fed hamsters at 2.5 mg/Kg/day. Format: functional, Cricetulus griseus. Summed up: as §1
Data set [15] has as its system Cricetinae gen. sp. In words: The compound was evaluated for percent reduction of liver cholesterol esters(LCE) in cholesterol-fed hamsters at 3 mg/kg/day. The class given is functional, Cricetulus griseus. Summed up: as §1
A short description of data set [16]: Percent negation of rise in total serum cholesterol relative to control-fed 0.5% cholesterol for 7 days, At a dose of 1 mg/kg/day; percent reduction was not statistically significant. Format: ADME, organism-based. The following applies: in vivo, 168 h. Summed up:
as §2

A short description of data set [17]: Percent negation of rise in total serum cholesterol relative to control-fed 0.5% cholesterol for 7 days, At a dose of 0.3 mg/kg/day; percent reduction was not statistically significant. The class given is ADME, organism-based. Conditions: in vivo, 168 h. Summed up:
as §2

A short description of data set [18]: The pharmacokinetics property percent negation of rise in liver cholesterol esters relative to control-fed 0.5% cholesterol for 7 days, At a dose of 0.3 mg/kg/day; percent reduction was not statistically significant. The class given is ADME, organism-based. Conditions: in vivo, 168 h. The essentials:
as §1

Data set [19] concerns Cricetinae gen. sp. The following applies: Cricetulus griseus; Liver; 10 mg/kg.

Activity calls are given as the source filed them. The calls are words filed in the database; no cut-off is given here.

For orientation: ED50 means the dose at which the effect has come halfway, by size or by number of responders. On to `O=C1[C@H](CC[C@H](O)c2ccc(F)cc2)[C@@H](c2ccc(O)cc2)N1c1ccc(F)cc1` [EZETIMIBE], for which the Negation was -96% in [1]; -100% in data set [2]; -100% in data set [3]; -39% in data set [4]; -37% in data set [5]; -100% in data set [6]. Further, the Negation in data set [8] was -72%; in [9], -23%; in data set [10], -87%; in [11], -100%. For the same compound, the ED50 in data set [7] came out at 0.04 mg/kg/day.

Consider `Cc1ccc(C)c(OCCCC(C)(C)C(=O)O)c1`, for which the ED50 result in [12] was “inactive”. In data set [7], `CC1CC[C@@]2(OC1)O[C@H]1C[C@H]3[C@@H]4CC[C@H]5C[C@@H](O[C@@H]6O[C@@H](CO)[C@@H](O[C@@H]7O[C@@H](COC(=O)Nc8ccccc8F)[C@@H](OC(=O)Nc8ccccc8F)[C@H](O)[C@@H]7O)[C@H](O)[C@@H]6O)CC[C@]5(C)[C@H]4CC(=O)[C@]3(C)[C@H]1[C@@H]2C` (some centres not stated) displayed an ED50 of 0.07 mg/kg/day.

Take `COc1ccc([C@@H]2[C@@H](CCCc3ccccc3)C(=O)N2c2ccc(O)cc2)cc1`: the Reduction in data set [13] is on record as -78%.

In the case of `COc1ccc(N2C(=O)[C@H](CC[C@@H](O)c3ccccc3)[C@H]2c2ccc(O)cc2)cc1`, in data set [7], it took a dose of 3 mg/kg/day to reach the 50% effect level (ED50). Turning to `COc1ccc([C@@H]2[C@@H](CCCc3ccc(O)cc3)C(=O)N2c2ccc(OC)cc2)cc1`, the Reduction in data set [13] is on record as -16%. The compound `COc1ccc(N2C(=O)[C@H](CC[C@H](O)c3ccccc3)[C@H]2c2ccc(O)cc2)cc1` came in with an ED50 in [7] of 0.3 mg/kg/day. Still for that read-out and setting: under `COc1ccc([C@@H]2[C@@H](CC[C@H](O)c3ccccc3)C(=O)N2c2ccc(OC)cc2)cc1` stands 0.9 mg/kg/day; under `CC1CC[C@@]2(OC1)O[C@H]1C[C@H]3[C@@H]4CC[C@H]5C[C@@H](O[C@@H]6O[C@@H](CO)[C@@H](O[C@@H]7O[C@@H](COC(=O)Nc8ccccc8F)[C@@H](OC(=O)Nc8ccccc8F)[C@H](O)[C@@H]7O)[C@H](O)[C@@H]6O)CC[C@]5(C)[C@H]4C(=O)C[C@]3(C)[C@H]1[C@@H]2C` (some centres not stated), 0.025 mg/kg/day.

Regarding `CCC(CC(CC)c1ccc(C[N+](C)(C)C)cc1)c1ccccc1.[Cl-]` (configuration not stated), the “% reduction” value in data set [14] is -96.

`COc1ccc(N2C(=O)[C@H](CCC(=O)c3ccccc3)[C@H]2c2ccc(O)cc2)cc1`: the median effective dose (ED50) in data set [7] came to 3 mg/kg/day. Still for that read-out and setting: under `COc1ccc([C@@H]2[C@@H](CC[C@@H](O)c3ccccc3)C(=O)N2c2ccc(OC)cc2)cc1` stands 5 mg/kg/day.

`O=C(CC[C@H]1C(=O)N(c2ccc(F)cc2)[C@@H]1c1ccc(OCc2ccccc2)cc1)c1ccc(F)cc1`: in data set [15], the Reduction was -96%. As to `COc1ccc(N2C(=O)[C@H](CCCc3ccc(O)cc3)[C@H]2c2ccc(O)cc2)cc1`, the Reduction in data set [13] is listed as -64%. For `COc1ccc([C@@H]2[C@@H](CCCc3ccccc3)C(=O)N2c2ccc(OC)cc2)cc1` [SCH-48461], the Negation result in data set [16] is “Not Active”; in data set [17] it was “Not Active”; in data set [3], -76%; in [11], -68%; in [18] it was “Not Active”. In addition, the ED50 in data set [7] turned out to be 2.2 mg/kg/day. `CC[C@H](C)C(=O)O[C@H]1C[C@@H](C)C=C2C=C[C@H](C)[C@H](CC[C@@H]3C[C@@H](O)CC(=O)O3)[C@H]21`: in data set [19], the ED50 result was “No effect”. `O=C1[C@H](CCCc2ccccc2)[C@@H](c2ccc(O)cc2)N1c1ccc(O)cc1`: in data set [13], the Reduction was -68%.

Regarding `CC(=O)Oc1ccc([C@@H]2[C@@H](CC[C@@H](OC(C)=O)c3ccc(F)cc3)C(=O)N2c2ccc(F)cc2)cc1`, the ED50 in [7] was determined as 1.5 mg/kg/day. In the case of `O=C1[C@H](CCCc2ccc(F)cc2)[C@@H](c2ccc(O)cc2)N1c1ccc(F)cc1`, in data set [7], the ED50 worked out at 2 mg/kg/day. As to `O=C(CC[C@H]1C(=O)N(c2ccc(F)cc2)[C@@H]1c1ccc(O)cc1)c1ccc(F)cc1`, in [7], the ED50 was found to be 0.3 mg/kg/day. Still for that read-out and setting: under `O=C1[C@H](CC[C@@H](O)c2ccc(F)cc2)[C@@H](c2ccc(O)cc2)N1c1ccc(F)cc1` stands 0.8 mg/kg/day; under `O=C1[C@H](CC[C@H](O)c2ccc(F)cc2)[C@@H](c2ccc(OCc3ccccc3)cc2)N1c1ccc(F)cc1`, 0.1 mg/kg/day.

On to `COc1ccc([C@@H]2[C@@H](CCC(=O)c3ccccc3)C(=O)N2c2ccc(OC)cc2)cc1`, for which the 50% effect level in [7] (ED50) was put at a dose of 2 mg/kg/day. The same measure, in the same setting: under `COc1ccc([C@@H]2[C@@H](CCCc3ccc(F)cc3)C(=O)N2c2ccc(F)cc2)cc1` stands 0.7 mg/kg/day.

Consider `CC(=O)Oc1ccc([C@@H]2[C@@H](CC[C@H](OC(C)=O)c3ccc(F)cc3)C(=O)N2c2ccc(F)cc2)cc1`, for which the ED50 in data set [7] was found to be 0.06 mg/kg/day. `COc1ccc(N2C(=O)[C@H](CCCc3ccccc3)[C@H]2c2ccc(O)cc2)cc1` returned an ED50 in data set [7] of 5 mg/kg/day. Take `O=C1[C@H](C/C=C/c2ccc(F)cc2)[C@@H](c2ccc(O)cc2)N1c1ccc(F)cc1`: the ED50 in data set [7] turned out to be 2.5 mg/kg/day.
